Data taken from ChEMBL document CHEMBL1145026, “Synthesis and antibacterial activity of 6-O-arylbutynyl ketolides with improved activity against some key erythromycin-resistant pathogens” (2003).
≈ marks a conversion by molar mass, not a printed value.

Assays:
Type in all cases: functional
Staphylococcus aureus [1] = assay: In Vitro antibacterial activity against Staphylococcus aureus 1775 (ermA-c strain)
Summary of the method: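 Methicillin-resistant (MRSA) strain. Minimum inhibitory concentration read by agar dilution, following NCCLS recommendations.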

Streptococcus pneumoniae [2] = assay: In Vitro antibacterial activity against Streptococcus pneumoniae 5979 (ermB strain)
Summary of the method: (§1)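 Strains with MLSB resistance encoded by ermB. MICs obtained by agar dilution as recommended by NCCLS.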

Haemophilus influenzae = assay: In Vitro antibacterial activity against H. flu DILL (Amp-R strain)
Summary of the method: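 MIC by agar dilution following NCCLS recommendations. Test organism is H. influenzae DILL, an ampicillin-resistant strain carrying a β-lactamase-positive determinant.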

Streptococcus pyogenes [3] = assay: In Vitro antibacterial ativity against Streptococcus pyogenes PIU2548 (mefA strain)
Summary of the method: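 Tested on a mefA-encoded efflux-resistant strain. The endpoint is the MIC by NCCLS-recommended agar dilution.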

Streptococcus pyogenes [4] = assay: In Vitro antibacterial ativity against Streptococcus pyogenes 930 (ermB strain); summary of the method: as §1
Streptococcus pneumoniae [5] = assay: In Vitro antibacterial activity against Streptococcus pneumoniae 5649 (mefE strain)
Summary of the method: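 Efflux-resistant strain carrying mefE. MIC determined by the agar dilution method recommended by NCCLS.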

Staphylococcus aureus [6] = assay: In Vitro antibacterial activity against Staphylococcus aureus A5177 (ermA-i strain)
Summary of the method: (§2)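 MIC by agar dilution following NCCLS recommendations, against S. aureus.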

Streptococcus pneumoniae [7] = assay: In Vitro antibacterial activity against Streptococcus pneumoniae ATCC 6303 (Ery-S strain)
Summary of the method: (§3)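 Agar dilution method per NCCLS recommendations, with activity reported as minimum inhibitory concentration.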

Streptococcus pyogenes [8] = assay: In Vitro antibacterial ativity against Streptococcus pyogenes EES61 (Ery-S strain); summary of the method: as §3
Staphylococcus aureus [9] = assay: In Vitro antibacterial activity against Staphylococcus aureus ATCC 6538P (Ery-S […] strain); summary of the method: as §2

| SMILES | MIC (Staphylococcus aureus [1]) [µg/mL] | MIC (Streptococcus pneumoniae [2]) [µg/mL] | MIC (Haemophilus influenzae) [µg/mL] | MIC (Streptococcus pyogenes [3]) [µg/mL] | MIC (Streptococcus pyogenes [4]) [µg/mL] | MIC (Streptococcus pneumoniae [5]) [µg/mL] | MIC (Staphylococcus aureus [6]) [µg/mL] | MIC (Streptococcus pneumoniae [7]) [ng/mL] | MIC (Streptococcus pyogenes [8]) [µg/mL] | MIC (Staphylococcus aureus [9]) [µg/mL] |
| --- | --- | --- | --- | --- | --- | --- | --- | --- | --- | --- |
| CC[C@H]1OC(=O)[C@H](C)C(=O)[C@H](C)[C@@H](O[C@@H]2O[C@H](C)C[C@H](N(C)C)[C@H]2O)[C@@](C)(OCC#CCc2cnc3ccccc3c2)C[C@@H](C)C(=O)[C@H](C)[C@H]2NC(=O)O[C@@]21C | > 100 | 2 (≈ 2.57 µM) | 2 (≈ 2.57 µM) | 0.25 (≈ 0.321 µM) | 16 (≈ 20.6 µM) | 0.25 (≈ 0.321 µM) | 0.1 (≈ 0.129 µM) | < 4 | 0.015 (≈ 0.0193 µM) | 0.1 (≈ 0.129 µM) |
| CC[C@H]1OC(=O)[C@H](C)[C@@H](O[C@H]2C[C@@](C)(OC)[C@@H](O)[C@H](C)O2)[C@H](C)[C@@H](O[C@@H]2O[C@H](C)C[C@H](N(C)C)[C@H]2O)[C@](C)(O)C[C@@H](C)C(=O)[C@H](C)[C@@H](O)[C@]1(C)O [ERYTHROMYCIN] | > 128 | > 128 | 4 (≈ 5.45 µM) | 8 (≈ 10.9 µM) | > 128 | 4 (≈ 5.45 µM) | > 128 | 15 (≈ 0.0204 µM) | 0.015 (≈ 0.0204 µM) | 0.5 (≈ 0.681 µM) |
| CC[C@H]1OC(=O)[C@H](C)C(=O)[C@H](C)[C@@H](O[C@@H]2O[C@H](C)C[C@H](N(C)C)[C@H]2O)[C@@](C)(OCC#CCc2ccc(-c3cccnc3)cc2)C[C@@H](C)C(=O)[C@H](C)[C@H]2NC(=O)O[C@@]21C | > 100 | 0.125 (≈ 0.155 µM) | 4 (≈ 4.98 µM) | 0.125 (≈ 0.155 µM) | 8 (≈ 9.95 µM) | 0.125 (≈ 0.155 µM) | 0.02 (≈ 0.0249 µM) | < 4 | < 0.004 | 0.02 (≈ 0.0249 µM) |
| CC[C@H]1OC(=O)[C@H](C)C(=O)[C@H](C)[C@@H](O[C@@H]2O[C@H](C)C[C@H](N(C)C)[C@H]2O)[C@@](C)(OCC#CCc2ccc(-c3csnn3)cc2)C[C@@H](C)C(=O)[C@H](C)[C@H]2NC(=O)O[C@@]21C | > 100 | 8 (≈ 9.86 µM) | 2 (≈ 2.47 µM) | 0.125 (≈ 0.154 µM) | 4 (≈ 4.93 µM) | 0.25 (≈ 0.308 µM) | 0.1 (≈ 0.123 µM) | < 4 | 0.03 (≈ 0.037 µM) | 0.05 (≈ 0.0617 µM) |
| CC[C@H]1OC(=O)[C@@](C)(F)C(=O)[C@H](C)[C@@H](O[C@@H]2O[C@H](C)C[C@H](N(C)C)[C@H]2O)[C@@](C)(OCC#CCc2ccc(-c3csnn3)cc2)C[C@@H](C)C(=O)[C@H](C)[C@H]2NC(=O)O[C@@]21C | > 100 | 4 (≈ 4.83 µM) | 4 (≈ 4.83 µM) | 0.25 (≈ 0.302 µM) | 4 (≈ 4.83 µM) | 0.5 (≈ 0.603 µM) | 0.05 (≈ 0.0603 µM) | 15 (≈ 0.0181 µM) | 0.03 (≈ 0.0362 µM) | 0.05 (≈ 0.0603 µM) |
| CC[C@H]1OC(=O)[C@H](C)C(=O)[C@H](C)[C@@H](O[C@@H]2O[C@H](C)C[C@H](N(C)C)[C@H]2O)[C@](C)(OC)C[C@@H](C)C(=O)[C@H](C)[C@H]2N(CCCCn3cnc(-c4cccnc4)c3)C(=O)O[C@]12C [TELITHROMYCIN] | > 100 | 8 (≈ 9.85 µM) | 2 (≈ 2.46 µM) | 2 (≈ 2.46 µM) | 8 (≈ 9.85 µM) | 0.5 (≈ 0.616 µM) | 0.1 (≈ 0.123 µM) | 4 (≈ 0.00493 µM) | 0.004 (≈ 0.00493 µM) | 0.1 (≈ 0.123 µM) |
| CC[C@H]1OC(=O)[C@H](C)C(=O)[C@H](C)[C@@H](O[C@@H]2O[C@H](C)C[C@H](N(C)C)[C@H]2O)[C@@](C)(OCC#CCc2ccc(-c3cnccn3)cc2)C[C@@H](C)C(=O)[C@H](C)[C@H]2NC(=O)O[C@@]21C | > 100 | 0.03 (≈ 0.0373 µM) | 4 (≈ 4.97 µM) | 0.015 (≈ 0.0186 µM) | 4 (≈ 4.97 µM) |  | 0.02 (≈ 0.0248 µM) | < 4 | < 0.004 | 0.02 (≈ 0.0248 µM) |
| CC[C@H]1OC(=O)[C@H](C)C(=O)[C@H](C)[C@@H](O[C@@H]2O[C@H](C)C[C@H](N(C)C)[C@H]2O)[C@@](C)(OCC#CCc2ccccc2)C[C@@H](C)C(=O)[C@H](C)[C@H]2NC(=O)O[C@@]21C | > 100 | 16 (≈ 22 µM) | 2 (≈ 2.75 µM) | 0.25 (≈ 0.344 µM) | 128 (≈ 176 µM) | 0.25 (≈ 0.344 µM) | 0.2 (≈ 0.275 µM) | 30 (≈ 0.0413 µM) | 0.06 (≈ 0.0825 µM) | 0.2 (≈ 0.275 µM) |
